TRPC4 agonist = activators of mouse TRPC4 channel; HEK293 TRPC4beta/mu-opioid, Fluo4 calcium fluorescence; stronger effect = higher value; B-score at 10 µM; 310,000 compounds, 0.49% hits; AID 2237;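 active = B-score above 5 SD of library B-scores, and initial fluorescence ratio not above library mean plus 5 SD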;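 also: positive B-score marks a calcium rise read as TRPC4 activation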
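system = HEK293 cells stably co-expressing mouse TRPC4beta and mu-opioid receptor | schedule = Fluo4 dye loading 45 min at room temperature, 110 s recording | measure = B-scored integrated calcium fluorescence ratio | signal = Fluo4 calcium-sensitive dye fluorescence, kinetic, 1 Hz baseline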
TRPC4 inh = TRPC4 (mouse) channel inhibition; HEK293 TRPC4beta/mu-opioid, DAMGO-evoked Fluo4 calcium flux; stronger effect = lower value; 300,000 compounds, 0.39% hits; AID 2247; B-score at 10 µM; Q9QUQ5;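 active = B-score over 3 SD under the library average, no early fluorescence shift, positive overall ratio signal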
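Assay system: HEK293 cells with stable TRPC4beta plus mu-opioid receptor expression. Dosing: single dose. Measured by: Fluo4 Ca2+ flux fluorescence. Also added: DAMGO in two steps, submaximal then maximal. Read-out: B score from integrated Fluo4 fluorescence ratio.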
TRPC4 potent = allosteric potentiators of mouse TRPC4 channel. HEK293 TRPC4beta/mu-opioid, DAMGO EC20, Fluo-4 Ca2+ flux; stronger effect = higher value. B-score at 10 µM. 310,000 compounds, 0.42% hits;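 active = B-score of calcium response area above 5 SD of library B-scores, with initial fluorescence ratio within 5 SD of library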;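 also: B-score of integrated fluorescence ratio over time as area under calcium response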
TRPC6 inhibitor = mouse TRPC6 channel inhibition; Q61143; HEK293-TRPC6, membrane potential dye, ACh-evoked depolarization; stronger effect = lower value; B-score at 10 µM; 310,000 compounds, 1.1% hits;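 active = B-score under library mean minus 3 SD, initial fluorescence not abnormally high, positive integrated signal ratio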;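 also: B-score derived from integrated fluorescence ratio over the kinetic read; more negative B-score means stronger inhibition of depolarization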
Target sequence (Q61143 whole entry, looked up): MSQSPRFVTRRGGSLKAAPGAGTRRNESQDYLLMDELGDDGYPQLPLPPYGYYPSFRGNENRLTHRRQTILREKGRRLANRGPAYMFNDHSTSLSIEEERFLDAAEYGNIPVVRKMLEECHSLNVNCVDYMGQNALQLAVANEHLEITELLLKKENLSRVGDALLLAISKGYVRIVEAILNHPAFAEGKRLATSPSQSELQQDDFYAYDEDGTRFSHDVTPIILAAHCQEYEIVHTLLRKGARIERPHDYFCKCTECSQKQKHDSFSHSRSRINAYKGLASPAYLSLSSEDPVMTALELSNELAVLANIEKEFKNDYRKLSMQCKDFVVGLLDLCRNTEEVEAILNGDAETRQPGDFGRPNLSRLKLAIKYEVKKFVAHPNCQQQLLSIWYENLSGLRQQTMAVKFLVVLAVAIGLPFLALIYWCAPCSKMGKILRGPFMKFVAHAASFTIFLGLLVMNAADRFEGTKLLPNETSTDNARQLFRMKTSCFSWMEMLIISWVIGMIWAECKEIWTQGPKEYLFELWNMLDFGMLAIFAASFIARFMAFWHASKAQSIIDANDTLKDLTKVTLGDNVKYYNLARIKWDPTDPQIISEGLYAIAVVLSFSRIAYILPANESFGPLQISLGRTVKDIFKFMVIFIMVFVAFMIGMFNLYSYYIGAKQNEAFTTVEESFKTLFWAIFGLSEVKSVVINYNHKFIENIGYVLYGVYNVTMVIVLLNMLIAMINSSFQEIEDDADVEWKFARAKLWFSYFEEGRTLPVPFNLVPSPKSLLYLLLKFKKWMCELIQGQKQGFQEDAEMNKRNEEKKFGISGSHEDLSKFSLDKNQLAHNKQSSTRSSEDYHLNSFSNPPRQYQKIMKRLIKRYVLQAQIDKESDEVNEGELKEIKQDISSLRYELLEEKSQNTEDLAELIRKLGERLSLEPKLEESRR
TRPC6 act = activators of mouse TRPC6 channel; Q61143; HEK293-TRPC6 membrane potential dye fluorescence; stronger effect = higher value; B-score at 10 µM; 310,000 compounds, 0.13% hits;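 active = B-score of the integrated fluorescence ratio above library mean plus 3 SD, and starting fluorescence ratio within library mean plus 5 SD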;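 also: higher score means more depolarization so channel activation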
TRPC4 spec 2 = mouse TRPC4 off-target activity of TRPC6 inhibitors, second screen | HEK293 TRPC4/MOR, membrane potential dye fluorescence; channel activated by saturating DAMGO dose | 920 compounds, 42% hits | shares compounds with TRPC6 inhibitor | inhibition, % at 10 µM;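 active = compounds whose fluorescence signal differed from control wells by over 3 SD, either direction, in both duplicate plates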
TRPC4 spec = tests whether TRPC6 inhibitors also affect mouse TRPC4. 920 compounds, 61% hits. AID 2777. HEK293 TRPC4/mu-opioid, membrane potential fluorescence. activity change, negative = inhibition, % at 10 µM. shares compounds with TRPC6 inhibitor;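 active = rise or fall in signal beyond 3 SD of buffer-only wells in both replicate plates, either sign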;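 also: integrated kinetic ratio of fluorescence range over baseline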
HEK293 MPD ctr 2-1 = parental HEK293 nonspecific activity of TRPC6 inhibitors, second screen; shares compounds with TRPC6 inhibitor; parental HEK293 membrane potential dye fluorescence; maximal acetylcholine challenge after compound addition; signal change vs control, % at 10 µM; 920 compounds, 31% hits;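 active = membrane potential signal moving either way by over 3 SD of the maximum-effect control, in both duplicate plates, meaning non-specific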
HEK293 MPD ctr-1 = counter-screen for TRPC6 inhibitors: effect in parental HEK293 cells; shares compounds with TRPC6 inhibitor; parental HEK293 membrane potential dye fluorescence; membrane potential signal change, % at 10 µM; 920 compounds, 60% hits; AID 2780;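 active = membrane potential signal shifting up or down by more than 3 SD of buffer-only wells, on both duplicate plates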
HEK293 MPD ctr-2 = parental HEK293 nonspecific activity of TRPC6 modulators. shares compounds with TRPC6 inhibitor. membrane potential dye fluorescence. membrane potential signal change, % at 10 µM. 2,400 compounds, 51% hits;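 active = membrane potential signal moves up or down beyond 5 SD from buffer-only wells, on both duplicate plates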
HEK293 MPD ctr 2-2 = second check of TRPC6 modulator effects in parental HEK293 cells. shares compounds with TRPC6 inhibitor. membrane potential dye fluorescence; after compound, maximal acetylcholine stimulation. inhibition, % at 10 µM. 2,400 compounds, 14% hits;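 active = membrane potential signal drops by more than 5 SD from the mean control signal, in both duplicate plates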;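 also: plate controls were acetylcholine ECmax control wells for no effect and buffer only wells for full effect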
TRPC4/MOR mod = selectivity of TRPC6 modulators against mouse TRPC4; shares compounds with TRPC6 inhibitor; HEK293 TRPC4/mu-opioid, membrane potential fluorescence; percent change from control (negative = decrease, positive = increase), % at 10 µM; 2,400 compounds, 69% hits; AID 488927;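 active = membrane potential signal moved up or down beyond 5 SD of buffer control wells, in both duplicate plates, actives on both sides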;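 also: plate controls were assay buffer wells for no effect and DAMGO maximal-effect wells for full effect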
TRPC4/MOR inh 2 = mouse TRPC4 off-target activity of TRPC6 modulators, second screen | inhibition, % at 10 µM | shares compounds with TRPC6 inhibitor | AID 488928 | 2,400 compounds, 55% hits | HEK293 TRPC4/mu-opioid, membrane potential dye fluorescence; stimulated with maximal-effect DAMGO;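 active = drop in membrane potential signal beyond 5 SD of the control wells in both duplicate plates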;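 also: TRPC4 counter screen for TRPC6 hits run under conditions tuned for TRPC6 not TRPC4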
TRPC6 block conf = mouse TRPC6 inhibitor confirmation; HEK293-TRPC6, membrane potential dye, ACh-evoked depolarization; shares compounds with TRPC6 inhibitor; inhibition, % at 10 µM; 3,300 compounds, 43% hits; AID 488960;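 active = fluorescence ratio falls more than 5 SD below the full-stimulation control mean, in both duplicate runs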;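 also: integrated fluorescence ratio of peak minus minimum over baseline after agonist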
TRPC6 act confirm = confirmation of mouse TRPC6 activators. shares compounds with TRPC6 inhibitor. HEK293-TRPC6 membrane potential dye fluorescence, FDSS. activation, % at 10 µM. 2,800 compounds, 11% hits. AID 488961;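 active = ratio signal rise beyond 5 SD above unstimulated control wells' mean, seen in both duplicate runs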;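 also: plate controls were buffer EC0 wells for no effect and acetylcholine ECmax response for full effect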
Active calls of the source: *; i = inactive; / = not tested or not shown. The list is not random: actives were taken first. Their share in the collection is about 2.3%.

SMILES | TRPC4 agonist | TRPC4 inh | TRPC4 potent | TRPC6 inhibitor | TRPC6 act | HEK293 MPD ctr-2 | HEK293 MPD ctr 2-2 | TRPC4/MOR mod | TRPC4/MOR inh 2 | TRPC6 block conf | TRPC6 act confirm | others
CC(=O)N(/N=C/c1ccc(C)cc1)c1nc(CCl)cs1 | i | i | i | i | i | / | / | / | / | / | /
CN(C)c1cc[n+](CC(=O)c2ccc(-c3ccccc3)cc2)cc1 | i | i | i | -7.7* | i | / | / | / | / | i | / | TRPC4 spec 2=i;TRPC4 spec=-0.5%*;HEK293 MPD ctr 2-1=47%*;HEK293 MPD ctr-1=3.3%*
COC(=O)c1ccc(NC2(C#N)C(=O)Nc3ccccc32)cc1 (stereo not given) | i | i | i | -8.5* | i | / | / | / | / | 88%* | / | TRPC4 spec 2=i;TRPC4 spec=i;HEK293 MPD ctr 2-1=i;HEK293 MPD ctr-1=i
O=C(C1COc2ccccc2O1)N1CCN(c2nc3c(F)cc(F)cc3s2)CC1 (stereo not given) | i | i | i | -8.5* | i | / | / | / | / | i | i | TRPC4 spec 2=i;TRPC4 spec=i;HEK293 MPD ctr 2-1=i;HEK293 MPD ctr-1=i
Cc1cccc(C(=O)NCC(c2ccco2)N(C)C)c1 (stereo not given) | i | i | i | i | i | / | / | / | / | / | /
COc1ccc2c(c1)-c1c(ssc1=S)C(C)(C)N2 | i | i | i | -5.6* | i | -164%* | i | -33%* | 60%* | 46%* | i
CCCC(=NC(C)CC)C1=C(O)CC(c2ccccc2)CC1=O (stereo not given) | i | i | i | i | i | / | / | / | / | / | /
CCN(CC)S(=O)(=O)c1ccc(NC(=O)CNC2CCCCC2)cc1 | i | i | i | -5.3* | i | i | i | i | 58%* | 46%* | i
Cc1ccc(N2CCN(c3ccc(C)cc3)C2c2cccnc2)cc1 | i | i | i | i | i | / | / | / | / | / | /
CN1CCN(c2ccc([N+](=O)[O-])cc2C(=O)Nc2ccccc2)CC1 | i | i | i | -5.3* | i | i | i | i | i | i | i
CC(C)(C)OC1NS(=O)(=O)OCC1NCOC(Cl)(Cl)Cl (stereo not given) | i | i | i | i | i | / | / | / | / | / | /
Nc1cc(=O)[nH]c(=O)n1Cc1ccco1 | i | i | i | -5.3* | i | i | i | i | i | i | i
CCOc1ccc(CNCCc2ccc(S(N)(=O)=O)cc2)cc1 | i | i | i | i | i | / | / | / | / | / | /
COc1ccc(CN2C(=O)CCCc3ccccc32)cc1 | i | i | i | -5.7* | i | i | i | i | i | i | i
N=c1c(-c2nc3ccccc3[nH]2)cc(C(=O)c2cccs2)nn1-c1ccc(Cl)cc1 | i | i | i | -6.2* | i | i | i | -19%* | 56%* | i | i
COc1ccc(-c2cnc(NCc3cc4c(cc3[N+](=O)[O-])OCO4)n2C)cc1 | i | i | i | -5.6* | i | i | i | i | 44%* | i | i
Cc1ccc(-n2nc(C)cc2Nc2ncc(Cl)cc2Cl)cc1 | i | i | i | i | i | / | / | / | / | / | /
Cc1cccc(NC(=S)NNC(=O)c2nn(C)cc2Cl)c1 | i | i | i | i | i | / | / | / | / | / | /
CC(Sc1nnc(-c2cccnc2)n1C)C(=O)N1CCOCC1 (stereo not given) | i | i | i | i | i | / | / | / | / | / | /
CCCOc1ccc(-c2c(C(=O)N/N=C(\C)COc3ccccc3)nnn2-c2nonc2N)cc1 | i | i | i | i | i | / | / | / | / | / | /
CCOCCCNC(=O)CCCOc1ccccc1 | i | i | i | -5.5* | i | i | i | i | i | i | i
COc1ccc(/C=N/Nc2nc3ccccc3[nH]2)cc1OC | i | i | i | -5.2* | i | -101%* | i | -18%* | 50%* | 59%* | i
CCN1CCN(c2ccc(S(=O)(=O)N3CCCCC3)cc2NC(=O)COc2ccc(Cl)cc2)CC1 | i | i | i | i | i | / | / | / | / | / | /
CCOc1ccc(Br)cc1C(=O)N/N=C/c1c[nH]c2ccccc12 | i | i | i | i | i | / | / | / | / | / | /
Oc1ccccc1-c1nc(NCCN2CCOCC2)c2ccccc2n1 | i | i | i | -8.3* | i | / | / | / | / | 68%* | i | TRPC4 spec 2=58%*;TRPC4 spec=-19%*;HEK293 MPD ctr 2-1=i;HEK293 MPD ctr-1=-328%*
COCCn1c(SCC(=O)N(C(C)C)C(C)C)nnc1-c1cc2ccccc2cc1O | i | i | i | -5.1* | i | i | i | i | i | 42%* | /
CCN(CC)C1CCN(C(=O)CCc2nnc(CCCCc3ccccc3)o2)C1 (stereo not given) | i | i | i | -5.2* | i | i | i | i | i | i | i
